Test results as given in ChEMBL document CHEMBL1275303, “Synthesis and antimicrobial activity of 2-substituted [4-(1,3,4-oxadiazol-2-yl methyl)] phthalazin-1(2H)-one derivatives” (2010).

Legend:
[1] = tested on: Chrysosporium keratinophilum; assay: Antimicrobial activity against Chrysosporium keratinophilum at 100 ug/mL after 72 hrs by well plate method; type: functional; settings: read-out: IZ
How it was run: (§1)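 Antifungal well-plate assay on Sabouraud dextrose agar using a 72 h old broth culture of the fungal strain. Wells were filled with compound dissolved in DMSO (100 or 50), and the zone of inhibition around each well was measured. […] served as reference.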

[2] = tested on: Escherichia coli; assay: Antimicrobial activity against Escherichia coli at 50 ug/mL after 24 hrs by well plate method; type: functional; settings: read-out: IZ
How it was run: (§2)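 Agar well diffusion in nutrient agar. About 1 cm³ of a 24 h broth culture was placed in sterile dishes, and molten agar at 45 °C was poured over it and set. 6 mm wells were bored and filled with compound in DMSO (100 or 50). Plates were incubated 24 h at 37 °C, and the inhibition zone was read in mm. Duplicate runs, with standard deviation; amoxicillin as reference.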

[3] = tested on: Staphylococcus aureus; assay: Antimicrobial activity against Staphylococcus aureus at 100 ug/mL after 24 hrs by well plate method; type: functional; settings: read-out: IZ; how it was run: as §2
[4] = tested on: Chrysosporium keratinophilum; assay: Antimicrobial activity against Chrysosporium keratinophilum at 50 ug/mL after 72 hrs by well plate method; type: functional; settings: read-out: IZ; how it was run: as §1
[5] = tested on: Candida albicans; assay: Antimicrobial activity against Candida albicans at 100 ug/mL after 72 hrs by well plate method; type: functional; settings: read-out: IZ; how it was run: as §1
[6] = tested on: Candida albicans; assay: Antimicrobial activity against Candida albicans at 50 ug/mL after 72 hrs by well plate method; type: functional; settings: read-out: IZ; how it was run: as §1
[7] = tested on: Nannizzia gypsea; assay: Antimicrobial activity against Microsporum gypseum at 100 ug/mL after 72 hrs by well plate method; type: functional; settings: read-out: IZ; how it was run: as §1
[8] = tested on: Nannizzia gypsea; assay: Antimicrobial activity against Microsporum gypseum at 50 ug/mL after 72 hrs by well plate method; type: functional; settings: read-out: IZ; how it was run: as §1
[9] = tested on: Aspergillus flavus; assay: Antimicrobial activity against Aspergillus flavus at 100 ug/mL after 72 hrs by well plate method; type: functional; settings: read-out: IZ
[10] = tested on: Aspergillus flavus; assay: Antimicrobial activity against Aspergillus flavus at 50 ug/mL after 72 hrs by well plate method; type: functional; settings: read-out: IZ
[11] = tested on: Staphylococcus aureus; assay: Antimicrobial activity against Staphylococcus aureus at 50 ug/mL after 24 hrs by well plate method; type: functional; settings: read-out: IZ; how it was run: as §2
[12] = tested on: Bacillus subtilis; assay: Antimicrobial activity against Bacillus subtilis at 100 ug/mL after 24 hrs by well plate method; type: functional; settings: read-out: IZ; how it was run: as §2
[13] = tested on: Bacillus subtilis; assay: Antimicrobial activity against Bacillus subtilis at 50 ug/mL after 24 hrs by well plate method; type: functional; settings: read-out: IZ; how it was run: as §2
[14] = tested on: Salmonella typhi; assay: Antimicrobial activity against Salmonella typhi at 50 ug/mL after 24 hrs by well plate method; type: functional, Salmonella enterica subsp. enterica serovar Typhi; settings: Salmonella enterica, read-out: IZ
How it was run: (§3)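 Agar well diffusion in nutrient agar: about 1 cm³ of a 24 h broth culture placed in a sterile dish, molten agar at 45 °C poured over it and allowed to set. 6 mm holes cut with a sterile cork borer and filled with compound solution in DMSO. Incubated 24 h at 37 °C; inhibition zone diameter read in mm. Run in duplicate, standard deviation calculated.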

[15] = tested on: Salmonella typhi; assay: Antimicrobial activity against Salmonella typhi at 100 ug/mL after 24 hrs by well plate method; type: functional, Salmonella enterica subsp. enterica serovar Typhi; settings: Salmonella enterica, read-out: IZ; how it was run: as §3
[16] = tested on: Escherichia coli; assay: Antimicrobial activity against Escherichia coli at 100 ug/mL after 24 hrs by well plate method; type: functional; settings: read-out: IZ; how it was run: as §2

| Compound | zone of inhibition at 100 µg/mL [1] | zone of inhibition at 50 µg/mL [2] | zone of inhibition at 100 µg/mL [3] | zone of inhibition at 50 µg/mL [4] | zone of inhibition at 100 µg/mL [5] | zone of inhibition at 50 µg/mL [6] | zone of inhibition at 100 µg/mL [7] | zone of inhibition at 50 µg/mL [8] | zone of inhibition at 100 µg/mL [9] | zone of inhibition at 50 µg/mL [10] | zone of inhibition at 50 µg/mL [11] | zone of inhibition at 100 µg/mL [12] | zone of inhibition at 50 µg/mL [13] | zone of inhibition at 50 µg/mL [14] | zone of inhibition at 100 µg/mL [15] | zone of inhibition at 100 µg/mL [16] |
| --- | --- | --- | --- | --- | --- | --- | --- | --- | --- | --- | --- | --- | --- | --- | --- | --- |
| Cc1nnc(Cc2nn(Cc3ccc(Cl)nc3)c(=O)c3ccccc23)o1 | 0 mm | 1.5 mm | 1.5 mm | 0 mm | 3.5 mm | 1 mm | 2 mm | 0 mm | 5 mm | 1 mm | 0 mm | 0 mm | 0 mm | 1 mm | 2.5 mm | 3.5 mm |
| O=c1c2ccccc2c(Cc2nnc(C(F)(F)F)o2)nn1Cc1ccc(Cl)nc1 | 4.5 mm | 6 mm | 6 mm | 1 mm | 4.5 mm | 1.5 mm | 5 mm | 3 mm | 2.5 mm | 0 mm | 3.5 mm | 2 mm | 0 mm | 4 mm | 7 mm | 8 mm |
| O=c1c2ccccc2c(Cc2nnc(C3CC3)o2)nn1Cc1ccc(Cl)nc1 | 2.5 mm | 7 mm | 4.5 mm | 0.5 mm | 8.5 mm | 5.5 mm | 7.5 mm | 4.5 mm | 5 mm | 2.5 mm | 1 mm | 6.5 mm | 4 mm | 3 mm | 6 mm | 11.5 mm |
| O=c1c2ccccc2c(Cc2nnc(-c3ccc(F)cc3)o2)nn1Cc1ccc(Cl)nc1 | 1.5 mm | 8 mm | 6 mm | 0 mm | 4.5 mm | 2.5 mm | 6.5 mm | 4 mm | 4 mm | 2 mm | 4 mm | 5 mm | 3 mm | 3 mm | 7.5 mm | 10 mm |
| O=c1c2ccccc2c(Cc2nnc(-c3ccc(Cl)cc3)o2)nn1Cc1ccc(Cl)nc1 | 3 mm | 5 mm | 4.5 mm | 1 mm | 5.5 mm | 3 mm | 4 mm | 1 mm | 5 mm | 2.5 mm | 1 mm | 7 mm | 3.5 mm | 4 mm | 7.5 mm | 8 mm |
| Cc1ccccc1-c1nnc(Cc2nn(Cc3ccc(Cl)nc3)c(=O)c3ccccc23)o1 | 1.5 mm | 4.5 mm | 6.5 mm | 0 mm | 3 mm | 0 mm | 3 mm | 1 mm | 4 mm | 1 mm | 4.5 mm | 2.5 mm | 0 mm | 1 mm | 3 mm | 7 mm |
| O=c1c2ccccc2c(Cc2nnc(-c3ccsc3)o2)nn1Cc1ccc(Cl)nc1 | 10.5 mm | 10 mm | 11.5 mm | 6.5 mm | 7.5 mm | 5.5 mm | 11 mm | 6.5 mm | 7.5 mm | 4 mm | 7 mm | 6 mm | 4 mm | 10 mm | 15.5 mm | 15.5 mm |
| O=c1c2ccccc2c(Cc2nnc(-c3ccc(Cl)nc3)o2)nn1Cc1ccc(Cl)nc1 | 6.5 mm | 7.5 mm | 10.5 mm | 4.5 mm | 11.5 mm | 8.5 mm | 7 mm | 4 mm | 6.5 mm | 3.5 mm | 7.5 mm | 8 mm | 5.5 mm | 2.5 mm | 6.5 mm | 12.5 mm |
| Cc1nnc(Cc2nn(Cc3cnc(Cl)s3)c(=O)c3ccccc23)o1 | 2.5 mm | 2.5 mm | 1 mm | 0 mm | 2.5 mm | 1 mm | 3.5 mm | 0 mm | 3 mm | 1 mm | 0 mm | 3 mm | 1 mm | 2.5 mm | 4.5 mm | 5.5 mm |
| O=c1c2ccccc2c(Cc2nnc(C(F)(F)F)o2)nn1Cc1cnc(Cl)s1 | 5.5 mm | 3 mm | 7 mm | 2 mm | 3.5 mm | 0.5 mm | 5.5 mm | 3 mm | 4.5 mm | 1.5 mm | 4 mm | 5 mm | 3 mm | 3 mm | 5.5 mm | 6.5 mm |
| O=c1c2ccccc2c(Cc2nnc(C3CC3)o2)nn1Cc1cnc(Cl)s1 | 3.5 mm | 9 mm | 4.5 mm | 0.5 mm | 5.5 mm | 3.5 mm | 7 mm | 4.5 mm | 6 mm | 3.5 mm | 2 mm | 5.5 mm | 2 mm | 4 mm | 7.5 mm | 11.5 mm |
| O=c1c2ccccc2c(Cc2nnc(-c3ccc(F)cc3)o2)nn1Cc1cnc(Cl)s1 | 2.5 mm | 5 mm | 9 mm | 0 mm | 5.5 mm | 2.5 mm | 8.5 mm | 4 mm | 5 mm | 2 mm | 5 mm | 4.5 mm | 2 mm | 5 mm | 9 mm | 9 mm |
| CC1(C)S[C@@H]2[C@H](NC(=O)[C@H](N)c3ccc(O)cc3)C(=O)N2[C@H]1C(=O)O [AMOXICILLIN] | – | 15 mm | 16.5 mm | – | – | – | – | – | – | – | 12.5 mm | 14.5 mm | 10.5 mm | 12 mm | 20.5 mm | 18.5 mm |
| Cc1ncc([N+](=O)[O-])n1CCO [METRONIDAZOLE] | 14 mm | – | – | 11 mm | 19.5 mm | 15 mm | 17 mm | 14 mm | 17.5 mm | 13.5 mm | – | – | – | – | – | – |
